# Rpn11 block – inhibitors of human proteasome Rpn11. inhibition, % at 20 µM. human 26S proteasome, Ub4-pepOG fluorescence polarization; 20S core pre-blocked with epoxomicin. hit rate 0.59% among 360,000;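 active means inhibition at 20 µM, scaled to each plate's controls, above about 33%, limit read from the data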
# HNF4A DNA FP – change in binding of human HNF4 alpha to DNA. P41235. HNF4a-FITC DNA binding, fluorescence polarization, 1 h. activity change, % at 10 µM. hit rate 0.3% among 360,000; in the data active means activity change above about 30%, passing the limit was not always enough
# Tb MetRS inh – blocks T. brucei methionyl-tRNA synthetase activity. hit rate 0.4% among 360,000. purified T. brucei MetRS, ATP depletion, Kinase-Glo luminescence. AID 624268. inhibition, % at 11.9 µM;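 active means inhibition above a per-plate cutoff of the control wells' mean inhibition plus 3 SD, cut at about 5.5% in these data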;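 further: 0% = DMSO wells median and 100% = median of wells with control inhibitor compound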
#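 Material: parasite MetRS enzyme / Replication: singlicate, one well per compound / Signal: luminescence of leftover ATP / Schedule: 2 h aminoacylation at 25 °C after 15 min preincubation / Medium: HEPES-MgCl2-KCl buffer plus DTT, spermine, BSA, pyrophosphatase / Doses: 11.9 µM single point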
# Neddylation inh – blocks human cullin neddylation; inhibition, % at 25 µM; hit rate 0.58% among 360,000; TR-FRET cullin neddylation, biochemical; P61081+Q13564; AID 651699; in the data active means inhibition above about 36%
# CSN deneddyl inh – CSN deneddylation inhibition | Q92905 | Purified CSN, SCF-Nedd8-OG deneddylation, fluorescence polarization | inhibition, % at 12.5 µM | hit rate 0.38% among 360,000 | AID 651999;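 active means pattern-corrected inhibition above about 35%, with an unprinted fluorescence ratio check between 0.5 and 1.5, limit read from the data, passing the limit was not always enough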;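 further: 0% = enzyme with substrate and 100% = substrate without enzyme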
#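 Detection – fluorescence polarization · System – HEK293T-derived human Csn5 enzyme · Controls – substrate-only high control, full reaction low control · Timing – 90 min, room temperature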
# PREPL inhibitor – inhibits the human prolyl oligopeptidase-like enzyme. Q4J6C6. recombinant PREPL, fluorescence polarization activity-based probe. inhibition, % at 5.96 µM. AID 2751. hit rate 0.68% among 320,000; in the data active means inhibition above about 43%;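 further: 0% = enzyme with DMSO and 100% = wells lacking enzyme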
# Rpn11 inh conf – Rpn11 inhibition confirmation, single concentration; shares compounds with Rpn11 block; purified human 26S proteasome, Ub4-pepOG fluorescence polarization; proteasome pretreated with epoxomicin; inhibition, % at 20 µM; hit rate 29% among 1,900
# MMP-2 counter – blocks human MMP-2, flagging nonselective RPN11 hits; shares compounds with Rpn11 block; recombinant MMP-2, FRET peptide cleavage fluorescence; inhibition, % at 20 µM; hit rate 4% among 1,900;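 further: human MMP-2 activated beforehand with APMA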
# Target sequence (P08253 whole entry, looked up): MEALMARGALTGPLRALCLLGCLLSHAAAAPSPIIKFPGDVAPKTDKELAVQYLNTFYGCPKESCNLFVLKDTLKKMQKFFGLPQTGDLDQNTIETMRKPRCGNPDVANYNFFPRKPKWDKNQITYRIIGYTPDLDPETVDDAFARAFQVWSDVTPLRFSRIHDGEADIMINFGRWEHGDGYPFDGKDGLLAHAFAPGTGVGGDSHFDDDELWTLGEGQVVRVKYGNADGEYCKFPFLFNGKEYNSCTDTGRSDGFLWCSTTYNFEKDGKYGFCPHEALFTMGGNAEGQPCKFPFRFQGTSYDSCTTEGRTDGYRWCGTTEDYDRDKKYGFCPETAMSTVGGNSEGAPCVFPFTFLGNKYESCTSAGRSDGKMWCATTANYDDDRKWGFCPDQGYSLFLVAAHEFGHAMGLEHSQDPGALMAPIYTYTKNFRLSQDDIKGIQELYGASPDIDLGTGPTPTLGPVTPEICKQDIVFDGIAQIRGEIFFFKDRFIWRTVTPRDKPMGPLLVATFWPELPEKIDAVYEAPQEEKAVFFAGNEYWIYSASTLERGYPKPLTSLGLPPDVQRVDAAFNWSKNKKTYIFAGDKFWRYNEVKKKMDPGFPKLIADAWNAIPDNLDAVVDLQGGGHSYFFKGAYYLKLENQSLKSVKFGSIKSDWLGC
# Thrombin inh – thrombin (bovine) inhibition counter-screen; shares compounds with Rpn11 block; hit rate 13% among 1,900; inhibition, % at 20 µM; AID 602333; bovine thrombin cleavage of Ub4-pepOG, fluorescence polarization;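 active means mean inhibition at least 40% at 20 µM, or signal 3 deviations below plate average, so some actives read negative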;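 further: plate controls were thrombin with DMSO for no effect and buffer wells lacking thrombin for full effect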
# An asterisk follows results filed as active; i = inactive; . = no result given; + = active, no number. The list is not random: actives were taken first. Their share in the collection is about 2.4%. Unless noted, no stated cut-off is given here; in the data, active means inhibition above about 40%; inactive means the rest.
SMILES,Rpn11 block,HNF4A DNA FP,Tb MetRS inh,Neddylation inh,CSN deneddyl inh,PREPL inhibitor,Rpn11 inh conf,MMP-2 counter,Thrombin inh
Cc1ccc(CNC(=O)CCC(=O)Nc2nnc(C(C)C)s2)cc1,-4,-3,0,0,1,8,.,.,.
COC(=O)c1ccc(Nc2nc(-c3ccncc3)nc3ccccc23)cc1,112*,4,0,.,3,-4,33,-30,5
Cc1ccc(Cc2c(-c3ccco3)nc3c4ccccc4ccn23)cc1,44*,18,-1,33,22,.,35,40*,-8
O=c1[nH]c(CN2CCN(c3ccccc3)CC2)nc2scc(-c3ccccc3)c12,41*,12,0,-130,-1,16,14,9,-5
CCOC(=O)c1c(NC(=O)CN2CCCc3ccccc32)sc(C)c1CC,44*,8,1,-7,7,0,-1,-26,6
Cc1ccc(NC(=S)NCCSc2ccc(Cl)cc2)cc1,-5,1,0,-8,0,-10,.,.,.
O=C(Cn1nnc(-c2ccccc2)n1)N=Nc1c(O)[nH]c2ccccc12,64*,-4,-1,-18,8,2,-5,15,-19
CCN1CCc2nc(NC(=O)C(c3ccccc3)c3ccccc3)sc2C1,43*,6,-1,-95,5,7,10,-19,-3
COc1ccc2c(C)cc(SCC(=O)N3CCOCC3)nc2c1,40*,20,-1,-11,20,18,41*,-69,24
COc1ccc(C)cc1N(CC(=O)N1CCCCCC1)S(C)(=O)=O,4,0,-2,6,3,1,.,.,.
Cc1ccc(S(=O)(=O)Nc2ccccc2-c2ccccc2)cc1,33*,-4,0,2,-4,-49,-25,13,-14
CCOc1ccc2nc(SCC(=O)c3ccc(Cl)s3)sc2c1,56*,2,0,-63,10,-17,-4,-46,0
COc1ccc(/C=C/C(=O)c2c(C)cc(C)[nH]c2=O)c2ccccc12,44*,6,-1,-42,4,0,24,-33,5
NC(=O)CC(NC(=O)c1ccc(Br)cc1)c1ccc(NC2CCCCCC2)c([N+](=O)[O-])c1 (centres undefined),43*,25,0,-48,14,-2,40*,-11,8
O=C(O)CN1C(=O)/C(=C\c2cc(Br)ccc2OCc2ccccc2F)SC1=S,3,-3,0,-14,30,12,.,.,.
Cc1cc(O)c(C(C)C)cc1N=Cc1ccccc1O,45*,21,0,-16,9,-1,25,-20,24
O=C(NCc1ccccn1)c1ccc(Cn2c(=S)[nH]c3ccc(Br)cc3c2=O)cc1,4,1,0,-220,-4,-11,.,.,.
CC(C)Cn1c(N)c(C(=O)COC(=O)c2cc(-c3ccco3)nc3ccccc23)c(=O)n(C)c1=O,41*,0,1,-24,32,-21,4,-37,10
COc1cc(/C=C2\CC/C(=C\c3cc(OC)c(O)c(OC)c3)C2=O)cc(OC)c1O,112*,25,0,-6,124,26,89*,5,81*
N#Cc1ccc(-c2ccc(OCC(=O)NCC(=O)Nc3ccc(F)c(F)c3F)cc2)cc1,144*,-1,-1,26,7,-8,97*,-30,-5
c1ccc2c(c1)ccc1ccccc12,-1,2,1,-4,3,-2,.,.,.
CCC(=O)N1c2ccc(S(=O)(=O)N3CCN(c4ccc([N+](=O)[O-])cc4)CC3)cc2CC1C (centres undefined),-2,0,0,-6,-3,-61,.,.,.
CCC(C)NC(=O)CN1C(=O)c2cccc3cccc1c23 (centres undefined),-7,0,-1,24,3,.,.,.,.
O=C(CCN1C(=O)/C(=C/C=C/c2ccccc2)SC1=S)Nc1nc2ccccc2s1,54*,12,1,-4,0,-11,32,-14,-51
CC(C)CN1CCC(CN2CCNC(=O)C2=O)CC1,-4,-2,0,-10,1,.,.,.,.
SMILES,Rpn11 block,HNF4A DNA FP,Tb MetRS inh,Neddylation inh,CSN deneddyl inh,PREPL inhibitor,Rpn11 inh conf,MMP-2 counter,Thrombin inh
C=CCn1c(CCC(=O)O)ccc1-c1ccc(OC)cc1,38*,2,-1,28,3,1,9,2,-3
O=C(CCCN1C(=O)/C(=C/c2cccs2)SC1=S)NNC(=O)c1ccncc1,47*,3,-1,-11,12,-20,-7,20,1
CSc1ncccc1C(=O)OCC(=O)Nc1cccc(S(=O)(=O)N2CCOCC2)c1,0,2,0,-26,1,8,.,.,.
CC1(C(=O)Nc2cccc(C#N)c2)CCN1C(=O)C1(c2ccccc2)CC1 (centres undefined),-4,-3,0,2,-1,.,.,.,.
CC(NC(=O)c1cc(S(=O)(=O)N2CCOCC2)ccc1N1CCCC1)c1ccc(Cl)c(Cl)c1 (centres undefined),6,-3,0,-12,-1,26,.,.,.
COc1cccc(C(O)c2nc(-c3cccc(C#N)c3)cs2)c1 (centres undefined),-1,4,0,-9,-2,.,.,.,.
COC(=O)[C@@]12C[C@@H](CC(=O)NCC34CC5CC(CC(C5)C3)C4)C(=O)N(Cc3ccco3)C1=CCC(C)(C)C2,.,-6,0,-10,3,.,.,.,.
Cc1cc(C(C#N)c2ccc(Cl)cc2)c(Cl)cc1NC(=O)c1cc(I)cc(I)c1O (centres undefined),47*,-9,-2,-2,12,23,-2,-5,-6
Cc1ccc(CNc2oc(-c3ccco3)nc2S(=O)(=O)c2ccccc2)cc1,80*,3,0,21,5,12,7,20,0
Cc1cc(C(=O)CSc2nc(N)cc(N)n2)c(C)n1CC1CCCO1 (centres undefined),1,-1,0,1,-7,17,.,.,.
COc1ccc(N2CCN(Cc3nc4scc(-c5ccccc5)c4c(=O)[nH]3)CC2)cc1,27,7,-2,-11,2,11,.,.,.
O=[N+]([O-])c1ccc(N=Nc2ccc(O)c3ccccc23)cc1,27,20,0,-31,10,.,.,.,.
O=C(NCc1ccco1)c1cccc(N2CCCC2=O)c1,+,27,-1,6,3,14,-13,-35,-14

# Assay outcomes as filed in PubChem.
